Results: ChEMBL document CHEMBL1126238, “Chemical and enzyme-mediated oxidation of the serotonergic neurotoxin 5,7-dihydroxytryptamine: mechanistic insights” (J Med Chem, 1992)

What was measured:
Format in all cases: ADME
[1] = Influence of Catalase (100 ug/mL) on the transition metal [Fe2+] (100 uM) ion mediated autoxidation.
Procedure, shortened: (§1)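 5,7-Dihydroxytryptamine (1.0 mM, 3.0 mL) in pH 7.4 phosphate buffer (ionic strength 0.1) at 37 °C. Runs contained 10 μM Cu2+ (as CuSO4) or 100 μM Fe2+, Fe3+ or Mn2+, alone or with catalase (100 μg/mL) or SOD (333 units/mL). The initial O2 uptake rate was measured by Clark-type oxygen electrode. Values are mean (n ≥ 2) ± SD.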

[2] = Influence of Catalase (100 ug/mL) on the transition metal [Fe3+] (100 uM) ion mediated autoxidation.; procedure, shortened: as §1
[3] = Effect of complexing agent DTPA (0.5 uM) on the initial rate of oxygen consumption during the autooxidation
Procedure, shortened: (§2)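 5,7-Dihydroxytryptamine (1.0 mM) in 3.0 mL air-saturated pH 7.4 phosphate buffer (ionic strength 0.1), 37 °C, with metal ion and/or chelator (DTPA or EDTA) added; Cu2+ supplied as CuSO4. The initial O2 consumption rate (nmol O2/min) was read with a Clark-type oxygen electrode. Values are mean (n ≥ 2) ± SD.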

[4] = Effect of complexing agent DTPA (10 uM) on the initial rate of oxygen consumption during the autooxidation; procedure, shortened: as §2
[5] = Influence of superoxide dismutase SOD (333 units/mL) on the transition metal Cu2+ (10 uM) ion mediated autoxidation.; procedure, shortened: as §1
[6] = Influence of superoxide dismutase SOD (333 units/mL) on the transition metal [Fe3+] (100 uM) ion mediated autoxidation.; procedure, shortened: as §1
[7] = Influence of superoxide dismutase SOD (333 units/mL) on the transition metal Mn2+ (100 uM) ion mediated autoxidation.; procedure, shortened: as §1
[8] = Influence of tyrosinase enzyme (18 units/mL) on the initial rate of oxygen consumption at a pH of 7.4.; details: pH 7.4
Procedure, shortened: (§3)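 5,7-Dihydroxytryptamine (1.0 mM) in 3.0 mL air-saturated phosphate buffer (ionic strength 0.1) at the stated pH, with bovine ceruloplasmin or mushroom tyrosinase at the listed units/mL. Initial O2 consumption (nmol O2/min) was recorded with a Clark-type oxygen electrode.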

[9] = Influence of tyrosinase enzyme (36 units/mL) on the initial rate of oxygen consumption at a pH of 7.4.; details: pH 7.4; procedure, shortened: as §3
[10] = Influence of tyrosinase enzyme (4.5 units/mL) on the initial rate of oxygen consumption at a pH of 7.4.; details: pH 7.4; procedure, shortened: as §3
[11] = Influence of tyrosinase enzyme (9 units/mL) on the initial rate of oxygen consumption at a pH of 7.4.; details: pH 7.4; procedure, shortened: as §3
[12] = Initial rate of oxygen consumption during the autooxidation of the compound.; procedure, shortened: as §2
[13] = Effect of transition metal ion and complexing agent Cu2+ (10 uM) +DTPA (1 uM) on the initial rate of oxygen consumption during the autooxidation; procedure, shortened: as §2
[14] = Effect of transition metal ion and complexing agent Cu2+ (10 uM) +EDTA (1 uM) on the initial rate of oxygen consumption during the autooxidation; procedure, shortened: as §2
[15] = Effect of transition metal ion and complexing agent [Fe2+] (100 uM) +DTPA (10 uM) on the initial rate of oxygen consumption during the autooxidation; procedure, shortened: as §2
[16] = Effect of transition metal ion and complexing agent [Fe2+] (100 uM) +EDTA (10 uM) on the initial rate of oxygen consumption during the autooxidation; procedure, shortened: as §2
[17] = Effect of transition metal ion and complexing agent [Fe3+] (100 uM) +DTPA (10 uM) on the initial rate of oxygen consumption during the autooxidation; procedure, shortened: as §2
[18] = Effect of transition metal ion and complexing agent [Fe3+] (100 uM) +EDTA (10 uM) on the initial rate of oxygen consumption during the autooxidation; procedure, shortened: as §2
[19] = Effect of transition metal ion and complexing agent Mn2+ (100 uM) +DTPA (10 uM) on the initial rate of oxygen consumption during the autooxidation; procedure, shortened: as §2
[20] = Effect of transition metal ion and complexing agent Mn2+ (100 uM) +EDTA (10 uM) on the initial rate of oxygen consumption during the autooxidation; procedure, shortened: as §2
[21] = Influence of Catalase (100 ug/mL) on the transition metal Cu2+ (10 uM) ion mediated autoxidation.; procedure, shortened: as §1
[22] = Effect of complexing agent DTPA (1 uM) on the initial rate of oxygen consumption during the autooxidation; procedure, shortened: as §2
[23] = Effect of complexing agent EDTA (1 uM) on the initial rate of oxygen consumption during the autooxidation; procedure, shortened: as §2
[24] = Effect of transition metal ion Cu2+ (10 uM) on the initial rate of oxygen consumption during the autooxidation; procedure, shortened: as §2
[25] = Effect of transition metal ion Cu2+ (1 uM) on the initial rate of oxygen consumption during the autooxidation; procedure, shortened: as §2
[26] = Effect of transition metal ion Cu2+ (20 uM) on the initial rate of oxygen consumption during the autooxidation; procedure, shortened: as §2
[27] = Effect of transition metal ion Cu2+ (40 uM) on the initial rate of oxygen consumption during the autooxidation; procedure, shortened: as §2
[28] = Effect of transition metal ion [Fe2+] (100 uM) on the initial rate of oxygen consumption during the autooxidation; procedure, shortened: as §2
[29] = Effect of transition metal ion [Fe2+] (10 uM) on the initial rate of oxygen consumption during the autooxidation; procedure, shortened: as §2
[30] = Effect of transition metal ion [Fe2+] (200 uM) on the initial rate of oxygen consumption during the autooxidation; procedure, shortened: as §2
[31] = Effect of transition metal ion [Fe2+] (50 uM) on the initial rate of oxygen consumption during the autooxidation; procedure, shortened: as §2
[32] = Effect of transition metal ion [Fe3+] (100 uM) on the initial rate of oxygen consumption during the autooxidation; procedure, shortened: as §2
[33] = Effect of transition metal ion [Fe3+] (10 uM) on the initial rate of oxygen consumption during the autooxidation; procedure, shortened: as §2
[34] = Effect of transition metal ion [Fe3+] (200 uM) on the initial rate of oxygen consumption during the autooxidation; procedure, shortened: as §2
[35] = Effect of transition metal ion [Fe3+] (50 uM) on the initial rate of oxygen consumption during the autooxidation; procedure, shortened: as §2
[36] = Effect of transition metal ion Mn2+ (100 uM) on the initial rate of oxygen consumption during the autooxidation; procedure, shortened: as §2
[37] = Effect of transition metal ion Mn2+ (10 uM) on the initial rate of oxygen consumption during the autooxidation; procedure, shortened: as §2
[38] = Effect of transition metal ion Mn2+ (50 uM) on the initial rate of oxygen consumption during the autooxidation; procedure, shortened: as §2
[39] = Influence of Catalase (100 ug/mL) on the transition metal Mn2+ (100 uM) ion mediated autoxidation.; procedure, shortened: as §1
[40] = Influence of ceruplasmin enzyme (10.5 units/mL) on the initial rate of oxygen consumption at a pH of 6.4.; details: pH 6.4; procedure, shortened: as §3
[41] = Influence of ceruplasmin enzyme (10.5 units/mL) on the initial rate of oxygen consumption at a pH of 7.4.; details: pH 7.4; procedure, shortened: as §3
[42] = Influence of ceruplasmin enzyme (21.0 units/mL) on the initial rate of oxygen consumption at a pH of 7.4.; details: pH 7.4; procedure, shortened: as §3
[43] = Influence of ceruplasmin enzyme (42.0 units/mL) on the initial rate of oxygen consumption at a pH of 7.4.; details: pH 7.4; procedure, shortened: as §3
[44] = Influence of peroxidase enzyme (10 units/mL) on the initial rate of oxygen consumption at a pH of 7.4.; details: pH 7.4
Procedure, shortened: (§4)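 Substrate 5,7-dihydroxytryptamine, 1.0 mM, in 3.0 mL air-saturated pH 7.4 phosphate buffer (ionic strength 0.1). Peroxidase was added at the listed units/mL, either with 1.0 mM H2O2 or with no H2O2. The initial O2 consumption rate was measured with a Clark-type oxygen electrode.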

[45] = Influence of peroxidase enzyme (15 units/mL) on the initial rate of oxygen consumption at a pH of 7.4.; details: pH 7.4; procedure, shortened: as §4
[46] = Influence of peroxidase enzyme (5 units/mL) on the initial rate of oxygen consumption at a pH of 7.4.; details: pH 7.4; procedure, shortened: as §4
[47] = Influence of superoxide dismutase SOD (333 units/mL) on the transition metal [Fe2+] (100 uM) ion mediated autoxidation.; procedure, shortened: as §1

## NCCc1c[nH]c2c(O)cc(O)cc12
[1]
  Rate of O2 consumption: 328 nM/min
[2]
  Rate of O2 consumption: 51 nM/min
[3]
  Rate of O2 consumption: 24 nM/min
[4]
  Rate of O2 consumption: 23.6 nM/min
[5]
  Rate of O2 consumption: 1583 nM/min
[6]
  Rate of O2 consumption: 48.5 nM/min
[7]
  Rate of O2 consumption: 81.2 nM/min
[8]
  Rate of O2 consumption: 192 nM/min
[9]
  Rate of O2 consumption: 304 nM/min
[10]
  Rate of O2 consumption: 85 nM/min
[11]
  Rate of O2 consumption: 126 nM/min
[12]
  Rate of O2 consumption: 34.1 nM/min
[13]
  Rate of O2 consumption: 32.1 nM/min
[14]
  Rate of O2 consumption: 45.6 nM/min
[15]
  Rate of O2 consumption: 58 nM/min
[16]
  Rate of O2 consumption: 712 nM/min
[17]
  Rate of O2 consumption: 39.2 nM/min
[18]
  Rate of O2 consumption: 97 nM/min
[19]
  Rate of O2 consumption: 36.7 nM/min
[20]
  Rate of O2 consumption: 51.3 nM/min
[21]
  Rate of O2 consumption: 1524 nM/min
[22]
  Rate of O2 consumption: 24.2 nM/min
[23]
  Rate of O2 consumption: 39.6 nM/min
[24]
  Rate of O2 consumption: 1490 nM/min
[25]
  Rate of O2 consumption: 638 nM/min
[26]
  Rate of O2 consumption: 2244 nM/min
[27]
  Rate of O2 consumption: 2367 nM/min
[28]
  Rate of O2 consumption: 628 nM/min
[29]
  Rate of O2 consumption: 252 nM/min
[30]
  Rate of O2 consumption: 801 nM/min
[31]
  Rate of O2 consumption: 483 nM/min
[32]
  Rate of O2 consumption: 86 nM/min
[33]
  Rate of O2 consumption: 50 nM/min
[34]
  Rate of O2 consumption: 125 nM/min
[35]
  Rate of O2 consumption: 68 nM/min
[36]
  Rate of O2 consumption: 87 nM/min
[37]
  Rate of O2 consumption: 61 nM/min
[38]
  Rate of O2 consumption: 70 nM/min
[39]
  Rate of O2 consumption: 54.5 nM/min
[40]
  Rate of O2 consumption: 453 nM/min
[41]
  Rate of O2 consumption: 71.4 nM/min
[42]
  Rate of O2 consumption: 129 nM/min
[43]
  Rate of O2 consumption: 240 nM/min
[44]
  Rate of O2 consumption: 89 nM/min
[45]
  Rate of O2 consumption: 102 nM/min
[46]
  Rate of O2 consumption: 79 nM/min
[47]
  Rate of O2 consumption: 645 nM/min
